Where “and” joins values, the source holds several entries; their conditions need not be identical. Equal values may be shown once.
Tested on: Fibroblast
Test: Multiplex assay against human fibroblast
Type: toxicity, cell-based
Conditions: number of replicates 2
Summary of the method: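 With compound added, live cells were imaged on a CQ1 microscope at 37°C and 5% CO2; staining with Hoechst33342, BioTracker Green Microtubule Cytoskeleton Dye, MitoTracker Red and Annexin V Alexa Fluor 680 had been done at seeding. The CellPathfinder machine-learning gating scheme split cells into Hoechst high-intensity objects or normal cells, normal cells into healthy, pyknosed or fragmented nuclei, and pyknosed cells into mitotic or apoptotic. The tubulin, mitochondrial-mass and membrane-permeability phenotypes are per cents of healthy-nucleus cells.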

[1] = 12 h, 1 µM, compound concentration 1 uM
[2] = 12 h, 10 µM, compound concentration 10 uM
[3] = 24 h, 1 µM, compound concentration 1 uM
[4] = 24 h, 10 µM, compound concentration 10 uM
[5] = 48 h, 1 µM, compound concentration 1 uM
[6] = 48 h, 10 µM, compound concentration 10 uM

SMILES: C[C@H](N)Cn1ccc2cc(F)c(Cl)cc21.O=C(O)/C=C/C(=O)O
- Population Apoptotic (%) [1]: 44% and 40%
- Population Fragmented Nuclei (%) [1]: 14%
- Population Healthy Nuclei (%) [1]: 74% and 61%
- Population Hoechst High Intensity Objects (%) [1]: 0%
- Population Membrane Permeable-Phenotype (%) [1]: 5% and 6%
- Population Mitochondria Different-Phenotype (%) [1]: 0% and 1%
- Population Mitotic Cells (%) [1]: 55% and 60%
- Population Normal (%) [1]: 100%
- Population Pyknosed Nuclei (%) [1]: 11% and 24%
- Population Tubulin-Different-Phenotype (%) [1]: 14% and 11%
- Total Cell Count [1]: 252 and 208
- Population Apoptotic (%) [2]: 45% and 37%
- Population Fragmented Nuclei (%) [2]: 14% and 22%
- Population Healthy Nuclei (%) [2]: 69% and 58%
- Population Hoechst High Intensity Objects (%) [2]: 0%
- Population Membrane Permeable-Phenotype (%) [2]: 11% and 12%
- Population Mitochondria Different-Phenotype (%) [2]: 3% and 6%
- Population Mitotic Cells (%) [2]: 54% and 62%
- Population Normal (%) [2]: 100%
- Population Pyknosed Nuclei (%) [2]: 16% and 19%
- Population Tubulin-Different-Phenotype (%) [2]: 24% and 26%
- Total Cell Count [2]: 189 and 184
- Population Apoptotic (%) [3]: 42% and 68%
- Population Healthy Nuclei (%) [3]: 25% and 72%
- Population Hoechst High Intensity Objects (%) [3]: 1% and 0%
- Population Mitochondria Different-Phenotype (%) [3]: 2% and 1%
- Population Mitotic Cells (%) [3]: 57% and 31%
- Population Normal (%) [3]: 98% and 99%
- Population Pyknosed Nuclei (%) [3]: 23% and 11%
- Total Cell Count [3]: 149 and 256
- Population Apoptotic (%) [4]: 53% and 51%
- Population Fragmented Nuclei (%) [4]: 24% and 28%
- Population Healthy Nuclei (%) [4]: 63% and 56%
- Population Hoechst High Intensity Objects (%) [4]: 0%
- Population Membrane Permeable-Phenotype (%) [4]: 4% and 7%
- Population Mitochondria Different-Phenotype (%) [4]: 0% and 5%
- Population Mitotic Cells (%) [4]: 46% and 48%
- Population Normal (%) [4]: 99% and 100%
- Population Pyknosed Nuclei (%) [4]: 12% and 14%
- Population Tubulin-Different-Phenotype (%) [4]: 23% and 28%
- Total Cell Count [4]: 208
- Population Apoptotic (%) [5]: 65% and 56%
- Population Fragmented Nuclei (%) [5]: 18% and 21%
- Population Healthy Nuclei (%) [5]: 67% and 59%
- Population Hoechst High Intensity Objects (%) [5]: 0%
- Population Membrane Permeable-Phenotype (%) [5]: 4% and 5%
- Population Mitochondria Different-Phenotype (%) [5]: 0% and 1%
- Population Mitotic Cells (%) [5]: 34% and 43%
- Population Normal (%) [5]: 100% and 99%
- Population Pyknosed Nuclei (%) [5]: 13% and 18%
- Population Tubulin-Different-Phenotype (%) [5]: 7% and 9%
- Total Cell Count [5]: 258 and 233
- Population Apoptotic (%) [6]: 60% and 65%
- Population Fragmented Nuclei (%) [6]: 33% and 30%
- Population Healthy Nuclei (%) [6]: 58% and 60%
- Population Hoechst High Intensity Objects (%) [6]: 0%
- Population Membrane Permeable-Phenotype (%) [6]: 4% and 6%
- Population Mitochondria Different-Phenotype (%) [6]: 0% and 1%
- Population Mitotic Cells (%) [6]: 40% and 35%
- Population Normal (%) [6]: 99%
- Population Pyknosed Nuclei (%) [6]: 7% and 9%
- Population Tubulin-Different-Phenotype (%) [6]: 22% and 18%
- Total Cell Count [6]: 255 and 217

SMILES: COCCN1CCN(CCn2ccc(Nc3ncc4c(n3)-c3c(nn(C)c3-c3ccccc3)C[C@H]4C)n2)CC1
- Population Apoptotic (%) [1]: 48% and 20%
- Population Fragmented Nuclei (%) [1]: 9% and 8%
- Population Healthy Nuclei (%) [1]: 73% and 72%
- Population Hoechst High Intensity Objects (%) [1]: 0%
- Population Membrane Permeable-Phenotype (%) [1]: 4% and 8%
- Population Mitochondria Different-Phenotype (%) [1]: 0% and 1%
- Population Mitotic Cells (%) [1]: 51% and 79%
- Population Normal (%) [1]: 100%
- Population Pyknosed Nuclei (%) [1]: 16% and 19%
- Population Tubulin-Different-Phenotype (%) [1]: 16% and 12%
- Total Cell Count [1]: 202 and 275
- Population Apoptotic (%) [2]: 32% and 46%
- Population Fragmented Nuclei (%) [2]: 13% and 20%
- Population Healthy Nuclei (%) [2]: 57% and 61%
- Population Hoechst High Intensity Objects (%) [2]: 0%
- Population Membrane Permeable-Phenotype (%) [2]: 12% and 5%
- Population Mitochondria Different-Phenotype (%) [2]: 2%
- Population Mitotic Cells (%) [2]: 67% and 53%
- Population Normal (%) [2]: 99%
- Population Pyknosed Nuclei (%) [2]: 29% and 18%
- Population Tubulin-Different-Phenotype (%) [2]: 58% and 32%
- Total Cell Count [2]: 222 and 175
- Population Apoptotic (%) [3]: 51% and 44%
- Population Fragmented Nuclei (%) [3]: 10% and 11%
- Population Healthy Nuclei (%) [3]: 72% and 69%
- Population Hoechst High Intensity Objects (%) [3]: 0%
- Population Membrane Permeable-Phenotype (%) [3]: 5% and 4%
- Population Mitochondria Different-Phenotype (%) [3]: 0%
- Population Mitotic Cells (%) [3]: 48% and 55%
- Population Normal (%) [3]: 99%
- Population Pyknosed Nuclei (%) [3]: 16% and 19%
- Population Tubulin-Different-Phenotype (%) [3]: 14% and 10%
- Total Cell Count [3]: 188 and 271
- Population Apoptotic (%) [4]: 57% and 51%
- Population Fragmented Nuclei (%) [4]: 13% and 16%
- Population Healthy Nuclei (%) [4]: 59% and 64%
- Population Hoechst High Intensity Objects (%) [4]: 1% and 0%
- Population Membrane Permeable-Phenotype (%) [4]: 7% and 3%
- Population Mitochondria Different-Phenotype (%) [4]: 4% and 5%
- Population Mitotic Cells (%) [4]: 42% and 48%
- Population Normal (%) [4]: 98% and 100%
- Population Pyknosed Nuclei (%) [4]: 27% and 19%
- Population Tubulin-Different-Phenotype (%) [4]: 53% and 29%
- Total Cell Count [4]: 201 and 173
- Population Apoptotic (%) [5]: 52% and 60%
- Population Fragmented Nuclei (%) [5]: 10% and 12%
- Population Healthy Nuclei (%) [5]: 74% and 72%
- Population Hoechst High Intensity Objects (%) [5]: 0%
- Population Membrane Permeable-Phenotype (%) [5]: 6% and 4%
- Population Mitochondria Different-Phenotype (%) [5]: 0%
- Population Mitotic Cells (%) [5]: 48% and 39%
- Population Normal (%) [5]: 100% and 99%
- Population Pyknosed Nuclei (%) [5]: 14% and 15%
- Population Tubulin-Different-Phenotype (%) [5]: 12% and 6%
- Total Cell Count [5]: 171 and 271
- Population Apoptotic (%) [6]: 63% and 46%
- Population Fragmented Nuclei (%) [6]: 16% and 15%
- Population Healthy Nuclei (%) [6]: 65% and 66%
- Population Hoechst High Intensity Objects (%) [6]: 0%
- Population Membrane Permeable-Phenotype (%) [6]: 8% and 6%
- Population Mitochondria Different-Phenotype (%) [6]: 3% and 8%
- Population Mitotic Cells (%) [6]: 36% and 53%
- Population Normal (%) [6]: 99%
- Population Pyknosed Nuclei (%) [6]: 18% and 17%
- Population Tubulin-Different-Phenotype (%) [6]: 43% and 17%
- Total Cell Count [6]: 201 and 161

From ChEMBL document CHEMBL5303300, “EUbOPEN Chemogenomics Library - Multiplex” (2023)
